Calls of active or inactive are those of the source. The rule behind the calls is not given here.
What was measured:
[1] = biological target: Sigma non-opioid intracellular receptor 1 (Cavia porcellus) (UniProt Q60492); experiment: Displacement of [3H]-(+)-pentazocine from sigma 1 receptor in guinea pig brain membranes after 150 mins in presence of 1 mM to 250 uM of phenytoin; type: cell membranes; details: Membrane
How it was run: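 Guinea pig brain [3H](+)-pentazocine competition binding run without phenytoin and with 250 μM or 1 mM phenytoin. Ki ratios (control/with phenytoin) computed. Hill analysis of competition curves. Cocaine served as the putative σ1 agonist control.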

[2] = biological target: Sigma non-opioid intracellular receptor 1 (Cavia porcellus, UniProt Q60492); experiment: Displacement of [3H]-(+)-pentazocine from sigma 1 receptor in guinea pig brain membranes after 150 mins; type: cell membranes, Membrane
[3] = Displacement of [3H]DTG from sigma 2 receptor in guinea pig brain membranes after 120 mins; type: cell membranes, Cavia porcellus, Membrane
Cavia porcellus = organism: Cavia porcellus; experiment: Selectivity ratio of Ki for sigma 1 receptor in guinea pig brain membranes to Ki for sigma 2 receptor in guinea pig brain membranes; type: cell membranes
LNCaP = experiment: Antiproliferative activity against human LNCAP cells at 100 uM after 48 hrs; type: functional, cell-based
How it was run: (§1)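 LNCaP (hormone-sensitive) and PC3 (hormone-refractory) prostate tumour cells exposed to 100 μM compound for 48 h; antiproliferative effect measured. Haloperidol and haloperidol metabolite II run as references.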

[4] = biological target: D(1A) dopamine receptor (Rattus norvegicus) (UniProt P18901); experiment: Binding affinity to dopamine D1 receptor in rat striatum; type: tissue-based
PC-3 = experiment: Antiproliferative activity against human PC3 cells at 100 uM after 48 hrs; type: functional, cell-based; how it was run: as §1
[5] = Agonist activity at sigma 2 receptor in guinea pig longitudinal muscle/myenteric plexus assessed as inhibition of electrically-induced contraction; type: functional; details: Cavia porcellus
How it was run: (§2)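 Guinea pig ileum preparation with sigma-1 receptors desensitized. Electrically evoked contractions recorded in an isolated organ bath; a dose-response curve was built from the inhibition of the evoked contractions.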

[6] = Partial agonist activity at sigma 2 receptor in guinea pig longitudinal muscle/myenteric plexus assessed as inhibition of electrically-induced contraction; type: functional, Cavia porcellus; how it was run: as §2
[7] = biological target: Mu-type opioid receptor (Rattus norvegicus) (UniProt P33535); experiment: Displacement of [3H]naloxone from mu opioid receptor in rat brain membranes; type: cell membranes
[8] = Binding affinity to dopamine D4.2 receptor
[9] = biological target: D(3) dopamine receptor (Rattus norvegicus) (UniProt P19020); experiment: Binding affinity to dopamine D3 receptor in rat olfactory tubercle; type: tissue-based
[10] = biological target: 5-hydroxytryptamine receptor 2A (Rattus norvegicus) (UniProt P14842); experiment: Binding affinity to 5-HT2A receptor in rat cortex; type: tissue-based
[11] = biological target: Adrenergic receptor alpha-1 (Rattus norvegicus) (UniProt P15823+P23944+P43140); experiment: Binding affinity to adrenergic alpha1 receptor in rat cortex
[12] = biological target: D(2) dopamine receptor (Rattus norvegicus) (UniProt P61169); experiment: Binding affinity to dopamine D2 receptor in rat striatum; type: tissue-based
Rattus norvegicus [13] = experiment: Potentiation of (-)-U50488H-induced antinociceptive activity in Sprague-Dawley rat assessed as mean AUC of thermal-stimulus induced tail flick latency for 60 mins at 1 mg/kg, sc treated 45 mins before (-)-U50488H challenge; type: functional; details: route subcutaneous
How it was run: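 Rats were pretreated sc with test compound at 1 mg/kg 45 min before the κ agonist (−)-U50,488H at 5 mg/kg sc. Thermal-stimulus tail flick latency was taken as percent change from basal over 60 min and summarised as MAUC after the last injection. Groups were compared with saline- and U50,488H-only groups, n = 8–10, mean ± SD, p < 0.05.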

Rattus norvegicus [14] = experiment: Antinociceptive activity in Sprague-Dawley rat assessed as mean AUC of thermal-stimulus induced tail flick latency for 60 mins at 1 mg/kg, sc; type: functional, organism-based; parameters: dose 1 mg/kg
How it was run: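 Rats given test compound 1 mg/kg sc alone. Tail flick latency to thermal stimulation, expressed as percent change from basal, tracked over a 60 min window. Summarised as mean area under the curve (MAUC) after the last injection. Compared against saline-treated rats, n = 8–10 per group, mean ± SD, significance at p < 0.05.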

Sequence of Sigma non-opioid intracellular receptor 1 (Q60492 whole entry): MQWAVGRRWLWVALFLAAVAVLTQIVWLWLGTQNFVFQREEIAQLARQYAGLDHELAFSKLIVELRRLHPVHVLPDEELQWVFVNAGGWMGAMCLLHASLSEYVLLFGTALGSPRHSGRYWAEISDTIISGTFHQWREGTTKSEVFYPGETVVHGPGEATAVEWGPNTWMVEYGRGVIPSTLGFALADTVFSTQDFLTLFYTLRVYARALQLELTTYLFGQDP
Sequence of Sigma non-opioid intracellular receptor 1 (Cavia porcellus) (Q60492 whole entry): as above
Sequence of D(3) dopamine receptor (Rattus norvegicus) (P19020 whole entry): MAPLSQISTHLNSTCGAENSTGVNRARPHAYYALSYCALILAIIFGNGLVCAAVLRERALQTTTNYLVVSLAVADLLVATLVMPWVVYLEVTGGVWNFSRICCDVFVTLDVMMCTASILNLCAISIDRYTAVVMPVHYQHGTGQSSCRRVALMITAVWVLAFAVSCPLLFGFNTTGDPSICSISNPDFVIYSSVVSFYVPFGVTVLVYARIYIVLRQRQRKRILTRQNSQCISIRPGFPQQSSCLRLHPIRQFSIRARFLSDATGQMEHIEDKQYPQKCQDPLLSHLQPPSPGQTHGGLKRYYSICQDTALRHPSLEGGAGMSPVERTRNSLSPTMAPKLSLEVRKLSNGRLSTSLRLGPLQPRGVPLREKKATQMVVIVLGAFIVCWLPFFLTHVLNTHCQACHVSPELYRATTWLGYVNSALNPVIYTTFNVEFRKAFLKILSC
Sequence of Mu-type opioid receptor (Rattus norvegicus) (P33535 whole entry): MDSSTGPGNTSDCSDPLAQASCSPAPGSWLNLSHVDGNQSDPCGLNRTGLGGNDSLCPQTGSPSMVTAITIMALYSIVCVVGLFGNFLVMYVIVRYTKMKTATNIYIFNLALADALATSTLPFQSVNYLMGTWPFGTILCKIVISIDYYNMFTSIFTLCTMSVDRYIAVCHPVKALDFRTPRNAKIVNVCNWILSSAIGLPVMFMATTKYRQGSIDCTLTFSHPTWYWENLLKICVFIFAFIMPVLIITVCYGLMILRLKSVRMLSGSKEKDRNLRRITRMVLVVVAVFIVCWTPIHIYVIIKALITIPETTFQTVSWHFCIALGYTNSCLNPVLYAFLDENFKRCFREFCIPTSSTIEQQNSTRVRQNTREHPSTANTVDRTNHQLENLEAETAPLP
Sequence of 5-hydroxytryptamine receptor 2A (Rattus norvegicus) (P14842 whole entry): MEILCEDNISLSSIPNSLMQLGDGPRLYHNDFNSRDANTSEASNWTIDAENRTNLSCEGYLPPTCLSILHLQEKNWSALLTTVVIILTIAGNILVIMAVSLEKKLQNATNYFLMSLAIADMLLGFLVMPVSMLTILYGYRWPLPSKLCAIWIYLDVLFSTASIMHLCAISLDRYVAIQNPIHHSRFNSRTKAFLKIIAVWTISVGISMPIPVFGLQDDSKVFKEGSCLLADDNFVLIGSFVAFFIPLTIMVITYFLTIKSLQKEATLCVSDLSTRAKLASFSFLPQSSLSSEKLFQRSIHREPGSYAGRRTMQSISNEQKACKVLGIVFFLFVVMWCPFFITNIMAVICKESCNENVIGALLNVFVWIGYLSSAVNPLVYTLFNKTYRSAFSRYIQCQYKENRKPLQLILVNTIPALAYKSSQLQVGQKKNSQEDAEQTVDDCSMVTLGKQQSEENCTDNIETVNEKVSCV
Sequence of D(2) dopamine receptor (Rattus norvegicus) (P61169 whole entry): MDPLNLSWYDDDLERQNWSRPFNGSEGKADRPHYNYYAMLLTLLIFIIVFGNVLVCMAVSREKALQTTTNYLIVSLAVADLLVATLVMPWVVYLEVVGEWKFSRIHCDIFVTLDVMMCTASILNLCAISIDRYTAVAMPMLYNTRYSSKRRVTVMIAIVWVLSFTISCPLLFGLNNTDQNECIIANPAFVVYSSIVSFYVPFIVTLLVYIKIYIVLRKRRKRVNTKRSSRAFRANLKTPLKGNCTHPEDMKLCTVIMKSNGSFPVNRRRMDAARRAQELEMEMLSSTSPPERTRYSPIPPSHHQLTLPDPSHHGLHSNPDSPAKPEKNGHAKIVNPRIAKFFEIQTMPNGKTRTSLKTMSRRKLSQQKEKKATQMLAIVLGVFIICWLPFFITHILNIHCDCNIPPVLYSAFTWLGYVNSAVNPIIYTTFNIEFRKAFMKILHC
Sequence of D(1A) dopamine receptor (Rattus norvegicus) (P18901 whole entry): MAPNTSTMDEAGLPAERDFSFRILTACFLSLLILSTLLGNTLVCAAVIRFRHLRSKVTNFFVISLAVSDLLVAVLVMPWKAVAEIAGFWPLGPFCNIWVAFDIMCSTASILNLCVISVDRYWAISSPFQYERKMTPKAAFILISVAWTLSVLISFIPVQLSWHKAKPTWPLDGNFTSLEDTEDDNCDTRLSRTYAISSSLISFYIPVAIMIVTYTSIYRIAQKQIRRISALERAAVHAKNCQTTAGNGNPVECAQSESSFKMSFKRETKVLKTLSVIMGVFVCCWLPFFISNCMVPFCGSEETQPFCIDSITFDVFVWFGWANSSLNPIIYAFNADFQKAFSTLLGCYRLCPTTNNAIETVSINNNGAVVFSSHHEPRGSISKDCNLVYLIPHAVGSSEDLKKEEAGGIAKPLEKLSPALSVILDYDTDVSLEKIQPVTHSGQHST

| SMILES | Ki [2] [nM] | Ki [3] [nM] | Ratio Ki (Cavia porcellus) | also measured |
| --- | --- | --- | --- | --- |
| COC(=O)[C@]1(c2ccccc2)C[C@@H]1CN1CCC(O)(c2ccc(Cl)cc2)CC1 | 3.95 | 21.9 |  | inhibition [1]: Active |
| O=C(CCCN1CCC(O)(c2ccc(Cl)cc2)CC1)c1ccc(F)cc1 [HALOPERIDOL] |  | 16 |  |  |
| COC(=O)[C@]1(c2ccccc2)C[C@@H]1CN1[C@@H]2CC[C@H]1C[C@@](O)(c1ccc(Cl)cc1)C2 | 44 | 58.3 | 1.3 |  |
| O=C(CCCc1ccccc1)OC(CCCN1CCC(O)(c2ccc(Cl)cc2)CC1)c1ccc(F)cc1 (racemic) | 5.4 | 0.98 | 0.18 |  |
| COC(=O)[C@]1(c2ccccc2)C[C@@H]1CN1CCC(O)(c2ccccc2)CC1 | 5.02 | 28.2 | 5.6 |  |
| COC(=O)[C@@]1(c2ccccc2)C[C@H]1CN1C2C=C(c3ccc(Cl)cc3)CC1CC2 (mixture of isomers) | 198 | 565 | 2.8 |  |
| COC(=O)[C@]1(c2ccccc2)C[C@@H]1CN1C2C=C(c3ccc(Cl)cc3)CC1CC2 (mixture of isomers) | 397 | 943 | 2.4 |  |
| Cc1ccccc1NC(=N)Nc1ccccc1C [DITOLYLGUANIDINE] |  | 23 |  |  |
| COC(=O)[C@@]1(c2ccccc2)C[C@H]1CN1CCC(O)(c2ccc(Cl)cc2)CC1 | 5.61 | 23.4 |  |  |
| COC(=O)[C@H]1[C@@H](OC(=O)c2ccccc2)C[C@@H]2CC[C@H]1N2C |  |  |  | inhibition [1]: inactive |
| COC(=O)[C@@]1(c2ccccc2)C[C@H]1CN1[C@@H]2CC[C@H]1C[C@@](O)(c1ccc(Cl)cc1)C2 | 520 | 25.2 | 0.05 | Activity (LNCaP): Active; Activity [4]: Active; Activity (PC-3): Active; EC50 [5]: 2300 nM; Alpha max [6]: 0.4; Activity [7]: Active; Activity [8]: Active; Activity [9]: Active; Activity [10]: Active; Activity [11]: Active; Activity [12]: Active |
| COC(=O)[C@@]1(c2ccccc2)C[C@H]1CN1CCC(O)(c2ccccc2)CC1 | 7.01 | 571 | 81.4 | Activity (Rattus norvegicus [13]): 118.2%; Activity [4]: Active; inhibition [1]: Active; Activity [7]: Active; Activity [8]: Active; Activity [9]: Active; Activity [10]: Active; Activity (Rattus norvegicus [14]): inactive; Activity [11]: Active; Activity [12]: Active |
